The results in this text go back to ChEMBL document CHEMBL3351764, “Design, synthesis and biological activity of flavonoid derivatives as selective agonists for neuromedin U 2 receptor” (Bioorg Med Chem, 2014).

The target of one assay is Neuromedin-U receptor 2 (Homo sapiens, UniProt Q9GZQ4). In words: Agonist activity at human NMU2R transfected in HEK293 cells after 7 hrs by luciferase reporter gene assay. In kind it is cell-based. The essentials: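 HEK-293 cells were stably co-transfected with a reporter gene construct and human NMU2R cDNA in pcDNA3.1(+), maintained under G418 selection at 37 °C in 5% CO2, then seeded and incubated overnight. Compounds were added at various concentrations for 7 h at 37 °C, followed by Bright-Glo luciferase read-out. Forskolin and NMU served as positive controls. EC50 was fitted by four-parameter logistic regression; means ± SEM of three independent experiments.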
Background: Reporter assays use an easily measured gene product as a stand-in for the process of interest.

For assay [1], the target named is Melanocyte-stimulating hormone receptor (Homo sapiens) (UniProt Q01726). Description: Agonist activity at human MC1 receptor at 100 uM to 5 mM.
The target of assay [2] is Adrenocorticotropic hormone receptor (Homo sapiens) (UniProt Q01718). Description: Agonist activity at human MC2 receptor at 100 uM to 5 mM.
Assay [3] concerns the target Melanocortin receptor 4 (Homo sapiens) (UniProt P32245). In words: Agonist activity at human MC4 receptor at 100 uM to 5 mM.
In assay [4] the target is Melanocyte-stimulating hormone receptor (Mus musculus) (UniProt Q01727). Description: Agonist activity at mouse MC1 receptor at 100 uM to 5 mM.
In assay [5] the target is Melanocortin receptor 5 (Mus musculus) (UniProt P41149). In words: Agonist activity at mouse MC5 receptor at 100 uM to 5 mM.
For assay [6], the target named is T1, Neuromedin-U receptor 1 (Homo sapiens) (UniProt Q9HB89).
T1 sequence (whole entry): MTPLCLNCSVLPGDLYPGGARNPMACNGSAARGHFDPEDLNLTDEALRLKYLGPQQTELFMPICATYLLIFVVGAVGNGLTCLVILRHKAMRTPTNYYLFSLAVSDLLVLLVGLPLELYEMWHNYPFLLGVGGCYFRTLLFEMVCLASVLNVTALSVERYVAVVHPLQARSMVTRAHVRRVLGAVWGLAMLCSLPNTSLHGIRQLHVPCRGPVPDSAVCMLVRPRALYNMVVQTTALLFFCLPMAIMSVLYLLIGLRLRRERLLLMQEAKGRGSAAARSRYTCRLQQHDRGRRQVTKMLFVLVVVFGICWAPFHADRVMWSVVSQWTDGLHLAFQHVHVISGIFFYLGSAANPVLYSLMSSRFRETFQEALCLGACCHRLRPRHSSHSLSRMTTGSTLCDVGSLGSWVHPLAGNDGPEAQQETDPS
In words: Agonist activity at human NMU1 receptor at 100 uM to 5 mM.

Assay [7] concerns the target T2, Muscarinic acetylcholine receptor M1 (Homo sapiens) (UniProt P11229).
T2 sequence (whole entry): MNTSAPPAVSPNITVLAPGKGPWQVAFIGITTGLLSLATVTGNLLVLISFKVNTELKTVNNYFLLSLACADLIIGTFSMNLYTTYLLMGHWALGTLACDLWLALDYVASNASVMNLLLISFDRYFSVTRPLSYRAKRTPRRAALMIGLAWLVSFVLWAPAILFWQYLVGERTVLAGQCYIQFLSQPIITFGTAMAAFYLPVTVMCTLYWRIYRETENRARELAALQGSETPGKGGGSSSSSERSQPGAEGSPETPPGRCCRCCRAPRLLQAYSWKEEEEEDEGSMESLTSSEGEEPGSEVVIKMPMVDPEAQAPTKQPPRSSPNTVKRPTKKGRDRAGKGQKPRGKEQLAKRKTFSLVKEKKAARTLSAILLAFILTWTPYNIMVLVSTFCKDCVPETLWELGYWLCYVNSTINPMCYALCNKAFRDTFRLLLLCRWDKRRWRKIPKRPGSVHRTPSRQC
Description: Agonist activity at human M1 receptor at 100 uM to 5 mM.

The target in assay [8] is D(1A) dopamine receptor (Homo sapiens) (UniProt P21728). In words: Agonist activity at human D1 receptor at 100 uM to 5 mM.
Assay [9] addresses T3, Adenosine receptor A1 (Homo sapiens) (UniProt P30542).
T3 sequence (whole entry): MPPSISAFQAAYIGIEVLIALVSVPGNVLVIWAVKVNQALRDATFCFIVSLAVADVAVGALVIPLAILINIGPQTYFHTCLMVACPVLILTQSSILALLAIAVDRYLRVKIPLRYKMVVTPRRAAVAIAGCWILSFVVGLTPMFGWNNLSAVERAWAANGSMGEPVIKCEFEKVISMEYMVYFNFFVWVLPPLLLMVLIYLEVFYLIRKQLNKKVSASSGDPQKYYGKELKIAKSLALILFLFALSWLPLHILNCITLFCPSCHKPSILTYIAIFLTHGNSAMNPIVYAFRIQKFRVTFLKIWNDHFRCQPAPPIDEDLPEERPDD
Description: Agonist activity at human A1 receptor at 100 uM to 5 mM.

The target in assay [10] is T4, Parathyroid hormone/parathyroid hormone-related peptide receptor (Homo sapiens) (UniProt Q03431).
T4 sequence (whole entry): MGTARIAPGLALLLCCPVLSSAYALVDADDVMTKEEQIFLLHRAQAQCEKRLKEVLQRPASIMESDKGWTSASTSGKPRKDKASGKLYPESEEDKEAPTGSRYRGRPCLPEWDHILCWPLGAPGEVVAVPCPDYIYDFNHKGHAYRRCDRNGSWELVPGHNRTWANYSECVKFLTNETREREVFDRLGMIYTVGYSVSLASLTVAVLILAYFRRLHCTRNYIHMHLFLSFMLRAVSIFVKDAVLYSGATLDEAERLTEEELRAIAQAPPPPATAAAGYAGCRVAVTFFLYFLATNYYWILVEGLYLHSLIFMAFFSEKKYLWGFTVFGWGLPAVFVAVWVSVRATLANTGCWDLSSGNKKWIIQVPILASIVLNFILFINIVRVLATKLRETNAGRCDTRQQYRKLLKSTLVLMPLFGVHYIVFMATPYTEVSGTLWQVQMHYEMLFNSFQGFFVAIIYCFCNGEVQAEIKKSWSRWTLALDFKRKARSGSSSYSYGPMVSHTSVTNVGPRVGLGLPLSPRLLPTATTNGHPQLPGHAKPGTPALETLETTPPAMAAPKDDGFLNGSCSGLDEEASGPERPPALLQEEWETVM
Description: Agonist activity at human PTH receptor at 100 uM to 5 mM.

Assay [11] has as its target T5, C5a anaphylatoxin chemotactic receptor 1 (Homo sapiens) (UniProt P21730).
T5 sequence (whole entry): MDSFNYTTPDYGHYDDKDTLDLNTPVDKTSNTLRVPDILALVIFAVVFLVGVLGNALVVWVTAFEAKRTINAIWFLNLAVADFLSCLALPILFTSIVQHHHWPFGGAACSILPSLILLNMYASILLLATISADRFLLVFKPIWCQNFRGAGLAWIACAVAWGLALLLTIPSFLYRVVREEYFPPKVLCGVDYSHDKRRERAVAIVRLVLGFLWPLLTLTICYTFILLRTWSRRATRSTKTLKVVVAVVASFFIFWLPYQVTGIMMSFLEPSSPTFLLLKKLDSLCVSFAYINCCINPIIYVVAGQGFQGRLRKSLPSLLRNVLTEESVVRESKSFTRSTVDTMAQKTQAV
In words: Agonist activity at human C5a receptor at 100 uM to 5 mM.

Active and inactive are the calls of the source. The calls are words filed in the database; no cut-off is given here.

Chain of Neuromedin-U receptor 2 (Q9GZQ4 whole entry): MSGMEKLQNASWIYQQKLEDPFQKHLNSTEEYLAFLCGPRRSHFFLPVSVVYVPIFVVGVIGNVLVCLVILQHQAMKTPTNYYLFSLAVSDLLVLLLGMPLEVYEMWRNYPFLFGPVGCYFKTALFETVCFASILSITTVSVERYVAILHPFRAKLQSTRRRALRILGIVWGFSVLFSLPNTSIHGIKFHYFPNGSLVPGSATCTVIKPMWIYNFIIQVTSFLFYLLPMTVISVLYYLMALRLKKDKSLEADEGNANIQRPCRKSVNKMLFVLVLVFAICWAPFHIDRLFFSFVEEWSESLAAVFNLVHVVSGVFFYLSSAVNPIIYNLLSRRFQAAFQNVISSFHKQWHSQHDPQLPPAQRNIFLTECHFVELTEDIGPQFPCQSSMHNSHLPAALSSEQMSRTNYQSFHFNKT
Chain of Melanocyte-stimulating hormone receptor (Mus musculus) (Q01727 whole entry, looked up): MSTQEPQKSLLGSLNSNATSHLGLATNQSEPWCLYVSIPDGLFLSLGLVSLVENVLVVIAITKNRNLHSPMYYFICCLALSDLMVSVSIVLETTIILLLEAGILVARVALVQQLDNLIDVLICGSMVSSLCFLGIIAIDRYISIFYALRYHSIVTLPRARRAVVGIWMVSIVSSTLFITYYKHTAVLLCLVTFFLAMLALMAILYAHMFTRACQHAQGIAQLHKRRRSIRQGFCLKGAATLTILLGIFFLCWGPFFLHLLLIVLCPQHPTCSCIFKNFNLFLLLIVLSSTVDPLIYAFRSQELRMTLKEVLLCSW
Chain of D(1A) dopamine receptor (Homo sapiens) (P21728 whole entry): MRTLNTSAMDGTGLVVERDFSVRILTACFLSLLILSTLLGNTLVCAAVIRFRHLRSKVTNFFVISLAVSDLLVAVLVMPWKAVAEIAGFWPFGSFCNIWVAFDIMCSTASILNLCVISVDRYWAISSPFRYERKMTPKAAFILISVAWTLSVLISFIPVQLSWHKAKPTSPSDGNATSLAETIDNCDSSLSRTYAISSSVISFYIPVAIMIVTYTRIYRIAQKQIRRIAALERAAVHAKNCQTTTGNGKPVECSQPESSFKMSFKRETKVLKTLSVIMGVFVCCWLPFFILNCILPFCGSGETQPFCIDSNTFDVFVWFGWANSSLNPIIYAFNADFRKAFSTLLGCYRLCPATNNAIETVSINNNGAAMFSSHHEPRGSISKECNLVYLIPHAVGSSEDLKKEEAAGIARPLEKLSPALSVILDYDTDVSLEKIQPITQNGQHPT
Chain of Melanocortin receptor 4 (Homo sapiens) (P32245 whole entry): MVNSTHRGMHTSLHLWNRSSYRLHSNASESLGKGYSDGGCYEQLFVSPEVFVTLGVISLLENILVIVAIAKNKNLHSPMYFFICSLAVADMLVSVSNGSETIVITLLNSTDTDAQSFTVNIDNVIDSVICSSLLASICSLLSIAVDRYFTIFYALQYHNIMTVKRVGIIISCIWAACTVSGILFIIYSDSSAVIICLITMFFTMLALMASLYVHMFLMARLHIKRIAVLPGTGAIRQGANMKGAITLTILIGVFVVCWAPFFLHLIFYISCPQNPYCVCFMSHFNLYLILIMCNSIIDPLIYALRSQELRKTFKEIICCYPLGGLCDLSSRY
Chain of Adrenocorticotropic hormone receptor (Homo sapiens) (Q01718 whole entry): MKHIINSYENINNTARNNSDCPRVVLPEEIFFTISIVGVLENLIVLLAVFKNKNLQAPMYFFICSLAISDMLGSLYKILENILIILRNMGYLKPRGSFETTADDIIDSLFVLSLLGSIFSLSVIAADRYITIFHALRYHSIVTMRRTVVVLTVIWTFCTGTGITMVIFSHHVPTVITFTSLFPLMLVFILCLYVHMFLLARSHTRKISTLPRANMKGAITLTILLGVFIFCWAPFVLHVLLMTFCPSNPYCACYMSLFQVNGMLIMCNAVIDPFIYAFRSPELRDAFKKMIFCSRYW
Chain of Melanocortin receptor 5 (Mus musculus) (P41149 whole entry): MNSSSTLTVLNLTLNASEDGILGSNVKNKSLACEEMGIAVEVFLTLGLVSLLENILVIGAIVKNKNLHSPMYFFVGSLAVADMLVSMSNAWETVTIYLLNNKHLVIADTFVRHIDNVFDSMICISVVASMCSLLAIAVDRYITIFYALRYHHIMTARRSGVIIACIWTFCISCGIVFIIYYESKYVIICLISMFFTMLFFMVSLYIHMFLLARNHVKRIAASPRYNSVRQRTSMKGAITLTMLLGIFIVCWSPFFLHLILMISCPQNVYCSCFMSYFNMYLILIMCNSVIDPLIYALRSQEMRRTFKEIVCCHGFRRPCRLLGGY
Chain of Melanocyte-stimulating hormone receptor (Homo sapiens) (Q01726 whole entry, looked up): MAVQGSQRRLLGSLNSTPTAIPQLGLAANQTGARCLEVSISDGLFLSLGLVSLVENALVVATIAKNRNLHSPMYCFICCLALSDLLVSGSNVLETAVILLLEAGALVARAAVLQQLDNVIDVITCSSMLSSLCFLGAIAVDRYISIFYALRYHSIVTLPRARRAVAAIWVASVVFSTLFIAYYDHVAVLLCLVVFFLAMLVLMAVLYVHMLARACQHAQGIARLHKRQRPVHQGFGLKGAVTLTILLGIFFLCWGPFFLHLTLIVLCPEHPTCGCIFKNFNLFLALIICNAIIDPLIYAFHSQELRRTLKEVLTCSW

On to `O=c1c(O)c(-c2ccccc2F)oc2ccccc12`, for which the EC50 (in general, the concentration that produces a half-maximal response) on Neuromedin-U receptor 2 (read-out: EC50) was 37.3 µM. The outcome in assay [1], in [2], in [3], in assay [4], in assay [5] and in assay [6] was inactive. Besides, the outcome in [7], in [8], in assay [9], in [10] and in [11] was inactive.

Consider `Fc1ccccc1C1C=Cc2ccccc2O1` (racemic), for which the EC50 result at Neuromedin-U receptor 2 (hek293) is given as “Not Active”. Also, the outcome in [1], in assay [2], in [3], in assay [4], in assay [5] and in assay [6] was inactive. The outcome in assay [7], in [8], in [9], in assay [10] and in [11] was inactive.

`O=c1c(O)c(-c2c(F)cccc2Cl)oc2ccccc12`: at Neuromedin-U receptor 2 (hek293), the EC50 entry is “Not Active”. The result in [1], in assay [2], in assay [3], in assay [4], in assay [5] and in [6] was inactive. The result in assay [7], in assay [8], in [9], in assay [10] and in assay [11] was inactive.
